Measurements from ChEMBL document CHEMBL1127574, “Design and synthesis of ellipticinium salts and 1,2-dihydroellipticines with high selectivities against human CNS cancers in vitro” (1994).

Assays:
Type in all cases: functional
HOP-92 = assay: Tested in vitro for cytotoxicity in HOP-92 cell line of Non-Small Cell Lung Cancer; details: Homo sapiens, read-out: Log TGI (converted)
Method in brief: (§1)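 Compounds dissolved in DMSO, then diluted 500-fold into aqueous medium. The resulting aqueous solutions or suspensions were added to the cultured human tumour cell lines, and the cells were exposed for 48 h. Growth was read colorimetrically in one of two ways: a metabolic assay in which viable cells reduce a tetrazolium salt to a formazan dye, or a protein stain for total cellular protein.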

HCT-116 = assay: Tested in vitro for cytotoxicity in HCT116 cell line of Colon Cancer; details: Homo sapiens, read-out: Log TGI (converted); method in brief: as §1
OVCAR-4 = assay: Tested in vitro for cytotoxicity in OVCAR-4 cell line of Ovarian Cancer; details: Homo sapiens, read-out: Log TGI (converted); method in brief: as §1
RXF 393 = assay: Tested in vitro for cytotoxicity in RXF-393 cell line of Renal cancer; details: Homo sapiens, read-out: Log TGI (converted); method in brief: as §1
COLO 205 [1] = assay: Tested in vitro for cytotoxicity in COLO 205 cell lines; details: Homo sapiens; method in brief: as §1
NCI-H522 = assay: Tested in vitro for cytotoxicity in NCI-H522 cell line of Non-Small Cell Lung Cancer; details: Homo sapiens, read-out: Log TGI (converted); method in brief: as §1
NCI-H322M = assay: Tested in vitro for cytotoxicity in NCI-H322M cell line of Non-Small Cell Lung Cancer; details: Homo sapiens, read-out: Log TGI (converted); method in brief: as §1
HT-29 = assay: Tested in vitro for cytotoxicity in HT-29 cell line of Colon Cancer; details: Homo sapiens, read-out: Log TGI (converted); method in brief: as §1
RPMI-8226 = assay: Tested in vitro for cytotoxicity in RPMI-8226 cell line of Leukemia; details: Homo sapiens, read-out: Log TGI (converted); method in brief: as §1
M14 = assay: Tested in vitro for cytotoxicity in M14 cell line of Melanoma; details: Homo sapiens, read-out: Log TGI (converted); method in brief: as §1
LOX IMVI = assay: Tested in vitro for cytotoxicity in LOX IMVI cell line of Melanoma; details: Homo sapiens, read-out: Log TGI (converted); method in brief: as §1
SF-295 = assay: Tested in vitro for cytotoxicity in SF-295 cell line of CNS Cancer; details: Homo sapiens, read-out: Log TGI (converted); method in brief: as §1
CCRF-CEM = assay: Tested in vitro for cytotoxicity in CCRF-CEM cell lines; details: Homo sapiens; method in brief: as §1
DMS-114 = assay: Tested in vitro for cytotoxicity in DMS114 cell line of Small Cell Lung Cancer; details: Homo sapiens, read-out: Log TGI (converted); method in brief: as §1
IGROV-1 = assay: Tested in vitro for cytotoxicity in IGROV1 cell line of Ovarian Cancer; details: Homo sapiens, read-out: Log TGI (converted); method in brief: as §1
HCT-15 = assay: Tested in vitro for cytotoxicity in HCT-15 cell line of Colon Cancer; details: Homo sapiens, read-out: Log TGI (converted); method in brief: as §1
SNB-75 = assay: Tested in vitro for cytotoxicity in SNB-75 cell line of CNS Cancer; details: Homo sapiens, read-out: Log TGI (converted)
Method in brief: (§2)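 Compounds dissolved in DMSO and diluted 500-fold into aqueous medium; aliquots of the resulting solutions or suspensions added to cultured human tumor cells for 48 h. Growth read colorimetrically, either by tetrazolium reduction to formazan by viable cells or by protein staining of total cellular protein.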

COLO 205 [2] = assay: Tested in vitro for cytotoxicity in COLO 205 cell line of Colon Cancer; details: Homo sapiens, read-out: Log TGI (converted); method in brief: as §1
SN12C = assay: Tested in vitro for cytotoxicity in SN12C cell line of Renal cancer; details: Homo sapiens, read-out: Log TGI (converted); method in brief: as §2
DMS-273 = assay: Tested in vitro for cytotoxicity in DMS273 cell line of Small Cell Lung Cancer; details: Homo sapiens, read-out: Log TGI (converted); method in brief: as §1
NCI-H23 = assay: Tested in vitro for cytotoxicity in NCI-H23 cell line of Non-Small Cell Lung Cancer; details: Homo sapiens, read-out: Log TGI (converted); method in brief: as §1
Malme-3M = assay: Tested in vitro for cytotoxicity in MALME-3M cell line of Melanoma; details: Homo sapiens, read-out: Log TGI (converted); method in brief: as §1
K562 = assay: Tested in vitro for cytotoxicity in K-562 cell line of Leukemia; details: Homo sapiens, read-out: Log TGI (converted); method in brief: as §1
OVCAR-5 = assay: Tested in vitro for cytotoxicity in OVCAR-5 cell line of Ovarian Cancer; details: Homo sapiens, read-out: Log TGI (converted); method in brief: as §1
HCC 2998 = assay: Tested in vitro for cytotoxicity in HCC2998 cell line of Colon Cancer; details: Homo sapiens, read-out: Log TGI (converted); method in brief: as §1
A549 = assay: Tested in vitro for cytotoxicity in A549/ATCC cell line of Non-Small Cell Lung Cancer; details: Homo sapiens, read-out: Log TGI (converted); method in brief: as §1
SF-268 = assay: Tested in vitro for cytotoxicity in SF-268 cell line of CNS cancer; details: Homo sapiens, read-out: Log TGI (converted); method in brief: as §1
KM12 = assay: Tested in vitro for cytotoxicity in KM12 cell line of Colon Cancer; details: Homo sapiens, read-out: Log TGI (converted); method in brief: as §1
UO-31 = assay: Tested in vitro for cytotoxicity in UO-31 cell line of Renal cancer; details: Homo sapiens, read-out: Log TGI (converted); method in brief: as §2
A498 = assay: Tested in vitro for cytotoxicity in A498 cell line of Renal cancer; details: Homo sapiens, read-out: Log TGI (converted); method in brief: as §1
TK-10 = assay: Tested in vitro for cytotoxicity in TK-10 cell line of Renal cancer; details: Homo sapiens, read-out: Log TGI (converted); method in brief: as §2

SMILES: COc1ccc2[nH]c3c(C)c4c(c(C)c3c2c1)CN(C)C=C4
- TGI (HOP-92): 25.1 µM
- TGI (HCT-116): 15.8 µM
- TGI (OVCAR-4): 25.1 µM
- TGI (RXF 393): 31.6 µM
- GI50 (COLO 205 [1]): 1.32 µM
- TGI (NCI-H522): 5.01 µM
- TGI (NCI-H322M): 15.8 µM
- TGI (HT-29): 25.1 µM
- TGI (RPMI-8226): > 100 µM
- TGI (M14): 25.1 µM
- TGI (LOX IMVI): 25.1 µM
- TGI (SF-295): 7.94 µM
- GI50 (CCRF-CEM): 2.64 µM
- TGI (DMS-114): 2.51 µM
- TGI (IGROV-1): 39.8 µM
- TGI (HCT-15): > 100 µM
- TGI (SNB-75): 0.794 µM
- TGI (COLO 205 [2]): 5.01 µM
- TGI (SN12C): 0.794 µM
- TGI (DMS-273): 12.6 µM
- TGI (NCI-H23): 3.98 µM
- TGI (Malme-3M): 5.01 µM
- TGI (K562): > 100 µM
- TGI (OVCAR-5): 31.6 µM
- TGI (HCC 2998): 12.6 µM
- TGI (A549): 50.1 µM
- TGI (SF-268): 0.631 µM
- TGI (KM12): 15.8 µM
- TGI (UO-31): > 100 µM
- TGI (A498): 63.1 µM
- TGI (TK-10): 50.1 µM
